The source made the active and inactive calls. How the calls were made is not given here.
What was measured:
[1] = Cytotoxicity against human HuH7 cells infected with Hepatitis C virus subtype 2a; type: cell-based, Huh-7
Hepatitis C virus [2] = test: Antiviral activity against Hepatitis C virus subtype 2a infected in human HuH7 cells; type: functional, organism-based, Hepacivirus hominis; settings: genotype 2a, Huh-7
[3] = Cytotoxicity against human HuH7 cells infected with Hepatitis C virus subtype 1b; type: cell-based, Huh-7
Hepatitis C virus [4] = test: Antiviral activity against Hepatitis C virus subtype 1b infected in human HuH7 cells; type: functional, organism-based, Hepacivirus hominis; settings: genotype 1b, Huh-7
Candida tropicalis = test: Antifungal activity against Candida tropicalis after 48 hrs; type: functional, organism-based
Pichia kudriavzevii = test: Antifungal activity against Candida crusei after 48 hrs; type: functional, organism-based
Candida parapsilosis = test: Antifungal activity against Candida parapsilosis after 48 hrs; type: functional, organism-based
Candida albicans = test: Antifungal activity against Candida albicans after 48 hrs; type: functional, organism-based
Pseudomonas aeruginosa [5] = test: Antibacterial activity against multi-resistant Pseudomonas aeruginosa A/16575 after 24 hrs; type: functional, organism-based
Escherichia coli [6] = test: Antibacterial activity against multi-resistant Escherichia coli C/16702 after 24 hrs; type: functional, organism-based
[7] = system: Staphylococcus haemolyticus; test: Antibacterial activity against methicillin-resistant Staphylococcus haemolyticus A/16568 after 24 hrs; type: functional, organism-based
Staphylococcus aureus [8] = test: Antibacterial activity against methicillin-resistant Staphylococcus aureus MRSA 4591 after 24 hrs; type: functional, organism-based
Pseudomonas aeruginosa [9] = test: Antibacterial activity against Pseudomonas aeruginosa CCM 3955 after 24 hrs; type: functional, organism-based
Escherichia coli [10] = test: Antibacterial activity against Escherichia coli CCM 3954 after 24 hrs; type: functional, organism-based
Staphylococcus aureus [11] = test: Antibacterial activity against Staphylococcus aureus CCM 3953 after 24 hrs; type: functional, organism-based
Enterococcus faecalis = test: Antibacterial activity against Enterococcus faecalis CCM 4224 after 24 hrs; type: functional, organism-based
[12] = Antiproliferative activity against human HeLaS3 cells after 72 hrs by XTT assay; type: functional, cell-based; settings: HeLa S3, 72 h
How it was run: (§1)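 Antiproliferative test on HL-60 promyelocytic leukemia and HeLa S3 cervical carcinoma cells growing in liquid suspension.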

HL-60 = test: Antiproliferative activity against human HL60 cells after 72 hrs by XTT assay; type: functional, cell-based; settings: HL-60, 72 h; how it was run: as §1
HepG2 = test: Antiproliferative activity against human HepG2 cells after 72 hrs by XTT assay; type: functional, cell-based; settings: HepG2, 72 h
MRC5 = test: Cytostatic activity against human MRC5 cells after 72 hrs by MTT assay; type: ADME, cell-based; settings: MRC5, 72 h
How it was run: (§2)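 IC50 is the concentration that cuts cell growth by 50%, read by quantitative metabolic MTT staining after a 3-day treatment. The resistant sublines were made by raising the concentration of the cytotoxic drug step by step. CEM-DNR-bulk (daunorubicin-selected) stably overexpresses mrp-1. K562-TAX (paclitaxel-selected) expresses only mdr-1. HCT116p53−/− carries null p53 alleles. BJ and MRC-5 are nonmalignant fibroblasts.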

BJ = test: Cytostatic activity against human BJ cells after 72 hrs by MTT assay; type: ADME, cell-based; how it was run: as §2
HCT-116 [13] = test: Cytostatic activity against p53-deficient human HCT116 cells after 72 hrs by MTT assay; type: functional, cell-based; settings: HCT-116, 72 h; how it was run: as §2
HCT-116 [14] = test: Cytostatic activity against human HCT116 cells after 72 hrs by MTT assay; type: functional, cell-based; settings: HCT-116, 72 h; how it was run: as §2
A549 = test: Cytostatic activity against human A549 cells after 72 hrs by MTT assay; type: functional, cell-based; settings: A549, 72 h; how it was run: as §2
K562 [15] = test: Cytostatic activity against paclitaxel-resistant human K562 cells after 72 hrs by MTT assay; type: functional, cell-based; settings: K562, 72 h; how it was run: as §2
K562 [16] = test: Cytostatic activity against human K562 cells after 72 hrs by MTT assay; type: functional, cell-based; settings: K562, 72 h; how it was run: as §2
[17] = Cytostatic activity against human CEM-DNR-bulk cells after 72 hrs by MTT assay; type: functional, cell-based; how it was run: as §2
CCRF-CEM = test: Cytostatic activity against human CCRF-CEM cells after 72 hrs by MTT assay; type: functional, cell-based; how it was run: as §2

| Compound | CC50 [1] [µM] | EC50 (Hepatitis C virus [2]) [µM] | CC50 [3] [µM] | EC50 (Hepatitis C virus [4]) [µM] | Activity (Candida tropicalis) | Activity (Pichia kudriavzevii) | Activity (Candida parapsilosis) | Activity (Candida albicans) | Activity (Pseudomonas aeruginosa [5]) | Activity (Escherichia coli [6]) | Activity [7] | Activity (Staphylococcus aureus [8]) | Activity (Pseudomonas aeruginosa [9]) | Activity (Escherichia coli [10]) | Activity (Staphylococcus aureus [11]) | Activity (Enterococcus faecalis) | IC50 [12] [µM] | IC50 (HL-60) [µM] | IC50 (HepG2) [µM] | IC50 (MRC5) [µM] | further results |
| --- | --- | --- | --- | --- | --- | --- | --- | --- | --- | --- | --- | --- | --- | --- | --- | --- | --- | --- | --- | --- | --- |
| CN(C)c1ncnc2c1c(-c1ccoc1)cn2[C@@H]1O[C@H](CO)[C@@H](O)[C@H]1O | > 44 | > 44 | > 44 | 7.88 | inactive | inactive | inactive | inactive | inactive | inactive | inactive | inactive | inactive | inactive | inactive | inactive | 9.06 | 1.16 | 12.5 | > 100 | IC50 (BJ): 99.2 µM; IC50 (HCT-116 [13]): > 20 µM; IC50 (HCT-116 [14]): > 20 µM; IC50 (A549): > 20 µM; IC50 (K562 [15]): 14.9 µM; IC50 (K562 [16]): 1.54 µM; IC50 [17]: > 20 µM; IC50 (CCRF-CEM): 13.3 µM |
| COc1ncnc2c1c(-c1ccccc1)cn2[C@@H]1O[C@H](CO)[C@@H](O)[C@H]1O | > 44 | > 44 | > 44 | 21 | inactive | inactive | inactive | inactive | inactive | inactive | inactive | inactive | inactive | inactive | inactive | inactive | > 20 | > 20 | > 20 | > 100 | IC50 (BJ): > 100 µM; IC50 (HCT-116 [13]): > 20 µM; IC50 (HCT-116 [14]): > 20 µM; IC50 (A549): > 20 µM; IC50 (K562 [15]): > 20 µM; IC50 (K562 [16]): > 20 µM; IC50 [17]: > 20 µM; IC50 (CCRF-CEM): > 20 µM |
| Cc1nc(N)c2ccn([C@@H]3O[C@H](CO)[C@@H](O)[C@H]3O)c2n1 | > 44 | > 44 | > 44 | > 44 | inactive | inactive | inactive | inactive | inactive | inactive | inactive | inactive | inactive | inactive | inactive | inactive | > 20 | > 20 | > 20 | > 100 | IC50 (BJ): > 100 µM; IC50 (HCT-116 [13]): > 20 µM; IC50 (HCT-116 [14]): > 20 µM; IC50 (A549): > 100 µM; IC50 (K562 [15]): > 20 µM; IC50 (K562 [16]): > 20 µM; IC50 [17]: > 20 µM; IC50 (CCRF-CEM): > 20 µM |
| Cc1nc(N)c2c(-c3ccoc3)cn([C@@H]3O[C@H](CO)[C@@H](O)[C@H]3O)c2n1 | > 44 | > 44 | > 44 | > 44 | inactive | inactive | inactive | inactive | inactive | inactive | inactive | inactive | inactive | inactive | inactive | inactive | > 20 | > 20 | > 20 | > 100 | IC50 (BJ): > 100 µM; IC50 (HCT-116 [13]): > 20 µM; IC50 (HCT-116 [14]): > 20 µM; IC50 (A549): > 20 µM; IC50 (K562 [15]): > 20 µM; IC50 (K562 [16]): > 20 µM; IC50 [17]: > 20 µM; IC50 (CCRF-CEM): > 100 µM |
| CN(C)c1ncnc2c1c(-c1ccccc1)cn2[C@@H]1O[C@H](CO)[C@@H](O)[C@H]1O | > 44 | > 44 | > 44 | 26.9 | inactive | inactive | inactive | inactive | inactive | inactive | inactive | inactive | inactive | inactive | inactive | inactive | > 20 | > 20 | > 20 | > 100 | IC50 (BJ): > 100 µM; IC50 (HCT-116 [13]): > 20 µM; IC50 (HCT-116 [14]): > 20 µM; IC50 (A549): > 100 µM; IC50 (K562 [15]): > 20 µM; IC50 (K562 [16]): > 20 µM; IC50 [17]: > 20 µM; IC50 (CCRF-CEM): > 20 µM |
| CSc1ncnc2c1c(-c1cccs1)cn2[C@@H]1O[C@H](CO)[C@@H](O)[C@H]1O | > 44 | > 44 | > 44 | 5.42 | inactive | inactive | inactive | inactive | inactive | inactive | inactive | inactive | inactive | inactive | inactive | inactive | 1.96 | 1.13 | > 20 | > 100 | IC50 (BJ): 96.9 µM; IC50 (HCT-116 [13]): > 20 µM; IC50 (HCT-116 [14]): > 20 µM; IC50 (A549): > 20 µM; IC50 (K562 [15]): > 20 µM; IC50 (K562 [16]): 11.6 µM; IC50 [17]: > 20 µM; IC50 (CCRF-CEM): > 20 µM |
